From ChEMBL document CHEMBL1142419, “Antimycobacterial activities of novel 2-(sub)-3-fluoro/nitro-5,12-dihydro-5-oxobenzothiazolo[3,2-a]quinoline-6-carboxylic acid” (Bioorg Med Chem, 2008)
Converted amounts (≈) assume the structure as drawn.

What was measured:
[1] = tested on: Mycobacterium tuberculosis; assay: Antimycobacterial activity against Mycobacterium tuberculosis H37Rv by agar dilution method; assay type: functional
Procedure, shortened: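 MIC by agar dilution on Middlebrook 7H11 agar supplemented with OADC, following an NCCLS-like procedure, run in duplicate. The MDR-TB clinical isolate was resistant to isoniazid, rifampicin, ethambutol and ofloxacin.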

[2] = tested on: Mycolicibacterium smegmatis; assay: Antimycobacterial activity against Mycobacterium smegmatis MC2 by agar dilution method; assay type: functional
Procedure, shortened: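 Agar dilution on Middlebrook 7H11 agar supplemented with OADC, following an NCCLS-like procedure; MIC determined in duplicate against M. smegmatis ATCC 14468 (MC²).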

[3] = tested on: Vero; assay: Cytotoxicity against african green monkey Vero cells after 72 hrs by MTT assay; assay type: cell-based; settings: Chlorocebus sabaeus
Procedure, shortened: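 Vero mammalian cells were exposed to compounds for 72 h, with testing at 62.5 µg/ml. Viability was read as cellular conversion of MTT to formazan (non-radioactive cell proliferation kit), and IC50 was reported.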

[4] = tested on: Mus musculus; assay: Phototoxicity in Swiss albino mouse assessed as erythema incidence at 140 mg/kg, po after 4 hrs of irradiation; assay type: organism-based; parameters: dose 140 mg/kg, route oral; settings: in vivo
Procedure, shortened: (§1)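 Female Swiss albino mice (about 2 months, 20–25 g), fasted at least 18 h, received a single oral gavage of 140 mg/kg. Groups: six per group; lomefloxacin HCl 140 mg/kg; vehicle 0.5% aqueous sodium carboxymethylcellulose at 10 ml/kg. Mice were UV-irradiated for 4 h (about 18 J/cm²). Both ears were scored for erythema, edema and ear thickness (left/right averaged) pre-dose, at end of irradiation, and at about 24, 48, 72 and 96 h. Ear thickness change from baseline was tested by Student's t-tests.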

[5] = tested on: Mus musculus; assay: Phototoxicity in Swiss albino mouse assessed as ear thickness at 140 mg/kg, po after 96 hrs of irradiation; assay type: organism-based; parameters: dose 140 mg/kg, route oral; settings: in vivo; procedure, shortened: as §1
[6] = tested on: Mus musculus; assay: (§2) Phototoxicity in Swiss albino mouse assessed as erythema incidence at 140 mg/kg, po after 48 hrs of irradiation; assay type: organism-based; parameters: dose 140 mg/kg, route oral; settings: in vivo; procedure, shortened: as §1
[7] = tested on: Mus musculus; assay: Phototoxicity in Swiss albino mouse assessed as erythema incidence at 140 mg/kg, po after 24 hrs of irradiation; assay type: organism-based; parameters: dose 140 mg/kg, route oral; settings: in vivo; procedure, shortened: as §1
[8] = tested on: Mus musculus; assay: Phototoxicity in Swiss albino mouse assessed as erythema incidence at 140 mg/kg, po after 96 hrs of irradiation; assay type: organism-based; parameters: dose 140 mg/kg, route oral; settings: in vivo; procedure, shortened: as §1
[9] = tested on: Mus musculus; assay: as §2; assay type: organism-based; parameters: dose 140 mg/kg, route oral; settings: in vivo; procedure, shortened: as §1; remark: listed apart in the source
[10] = tested on: Mus musculus; assay: Phototoxicity in Swiss albino mouse assessed as ear thickness at 140 mg/kg, po after 4 hrs of irradiation; assay type: organism-based; parameters: dose 140 mg/kg, route oral; settings: in vivo; procedure, shortened: as §1
[11] = tested on: Mus musculus; assay: Phototoxicity in Swiss albino mouse assessed as ear thickness at 140 mg/kg, po after 48 hrs of irradiation; assay type: organism-based; parameters: dose 140 mg/kg, route oral; settings: in vivo; procedure, shortened: as §1
[12] = Inhibition of Mycobacterium smegmatis DNA gyrase supercoiling activity; parameters: species or system Mycolicibacterium smegmatis
[13] = tested on: Mus musculus; assay: Phototoxicity in Swiss albino mouse assessed as ear thickness at 140 mg/kg, po after 72 hrs of irradiation; assay type: organism-based; parameters: dose 140 mg/kg, route oral; settings: in vivo; procedure, shortened: as §1
[14] = tested on: Mus musculus; assay: Phototoxicity in Swiss albino mouse assessed as ear thickness at 140 mg/kg, po after 24 hrs of irradiation; assay type: organism-based; parameters: dose 140 mg/kg, route oral; settings: in vivo; procedure, shortened: as §1
[15] = tested on: Mycobacterium tuberculosis; assay: Antimycobacterial activity against Mycobacterium tuberculosis ATCC 35801 infected in CD1 mouse assessed as bacterial load in lung at 50 mg/kg, ip after 10 days; assay type: functional; settings: route intraperitoneal
Procedure, shortened: (§3)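 Six-week-old female CD-1 mice, six per group, infected intravenously via caudal vein with ~10⁷ viable M. tuberculosis ATCC 35801. Intraperitoneal dosing began 10 days after inoculation and ran 10 days. On day 35 post-infection, spleens and right lungs were removed and homogenized. Serial 10-fold dilutions were plated on 7H10 agar (37 °C, ambient air, 4 weeks). Log CFU compared against vehicle-treated controls.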

[16] = tested on: Mycobacterium tuberculosis; assay: Antimycobacterial activity against Mycobacterium tuberculosis ATCC 35801 infected in CD1 mouse assessed as bacterial load in spleen at 50 mg/kg, ip after 10 days; assay type: functional; settings: route intraperitoneal; procedure, shortened: as §3

Molecule `CC1CN(c2cc3c(cc2[N+](=O)[O-])c(=O)c(C(=O)O)c2sc4ccccc4n23)CC(C)O1` (centres undefined) has an MIC [1] of 6.9 µM (≈ 3.13 µg/mL) and an MIC [2] of 110 µM (≈ 50 µg/mL).
`O=C(O)c1c(=O)c2cc(F)c(N3CCN(C(=O)c4ccco4)CC3)cc2n2c1sc1ccccc12` gave an MIC [1] of 6.37 µM (≈ 3.13 µg/mL) and an MIC [2] of 50.9 µM (≈ 25 µg/mL).
Molecule `O=C(O)c1c(=O)c2cc([N+](=O)[O-])c(N3CCN(Cc4ccc5c(c4)OCO5)CC3)cc2n2c1sc1ccccc12` has an MIC [1] of 5.6 µM (≈ 3.13 µg/mL), an IC50 [3] of 112 µM and an MIC [2] of 44.8 µM (≈ 25 µg/mL).
With `Cc1onc(-c2c(F)cccc2F)c1C(=O)N1CCN(c2cc3c(cc2F)c(=O)c(C(=O)O)c2sc4ccccc4n23)CC1` the MIC [1] was 2.52 µM (≈ 1.56 µg/mL) and the MIC [2] was 40.4 µM (≈ 25 µg/mL).
Molecule `CC(C)(C)NC(=O)C1c2ccccc2CCN1c1cc2c(cc1[N+](=O)[O-])c(=O)c(C(=O)O)c1sc3ccccc3n12` (centres undefined) has an MIC [1] of 2.73 µM (≈ 1.56 µg/mL) and an MIC [2] of 43.8 µM (≈ 25 µg/mL).
`COc1ccc(CC2C3=C(CCCC3)CCN2c2cc3c(cc2F)c(=O)c(C(=O)O)c2sc4ccccc4n23)cc1` (centres undefined) gave an MIC [1] of 5.5 µM (≈ 3.13 µg/mL) and an MIC [2] of 44 µM (≈ 25 µg/mL).
`O=C(O)c1c(=O)c2cc(F)c(N3CCSCC3)cc2n2c1sc1ccccc12` showed an MIC [1] of 3.76 µM (≈ 1.56 µg/mL) and an MIC [2] of 7.55 µM (≈ 3.13 µg/mL).
In the case of `O=C(O)c1c(=O)c2cc(F)c(N3CCC(O)(c4ccc(Cl)cc4)CC3)cc2n2c1sc1ccccc12`, the MIC [1] is reported as 0.36 µM (≈ 0.188 µg/mL), the Activity [4] is reported as “Non-toxic” and the Activity [5] is reported as 0.3 mm. The Activity [6] was “Non-toxic”, the Activity [7] was “Non-toxic” and the IC50 [3] was 120 µM. For the same molecule, the Activity [8] was “Non-toxic”, the Activity [9] was “Non-toxic” and the Activity [10] was 0.32 mm. The Activity [11] was 0.29 mm, the IC50 [12] was 40 µg/mL (≈ 76.5 µM) and the Activity [13] was 0.32 mm. For the same molecule, the Activity [14] was 0.31 mm and the MIC [2] was 2.98 µM (≈ 1.56 µg/mL).
With `CCn1cc(C(=O)O)c(=O)c2cc(F)c(N3CCNC(C)C3)c(F)c21` (centres undefined) [LOMEFLOXACIN] the Activity [4] was “Toxic”, the Activity [5] was 0.6 mm and the Activity [6] was “Toxic”. For the same molecule, the Activity [7] was “Toxic”, the Activity [8] was “Toxic” and the Activity [9] was “Toxic”. The Activity [10] was 0.4 mm, the Activity [11] was 0.53 mm and the Activity [13] was 0.64 mm. The Activity [14] was 0.48 mm.
Work on `O=C(O)c1c(=O)c2cc(F)c(N3CCN(C(=O)C4COc5ccccc5O4)CC3)cc2n2c1sc1ccccc12` (centres undefined) yielded an MIC [1] of 1.39 µM (≈ 0.778 µg/mL), an IC50 [3] of 112 µM and an IC50 [12] of over 50 µg/mL. For the same molecule, the MIC [2] was 2.79 µM (≈ 1.56 µg/mL).
Molecule `CCN(CC)C(=O)C1CCCN(c2cc3c(cc2[N+](=O)[O-])c(=O)c(C(=O)O)c2sc4ccccc4n23)C1` (centres undefined) has an MIC [1] of 2.99 µM (≈ 1.56 µg/mL), an IC50 [3] of 59.8 µM and an MIC [2] of 95.7 µM (≈ 50 µg/mL).
`O=C(O)c1c(=O)c2cc([N+](=O)[O-])c(N3CCC(N4CCCCC4)CC3)cc2n2c1sc1ccccc12` showed an MIC [1] of 3.08 µM (≈ 1.56 µg/mL), an IC50 [3] of 61.7 µM and an MIC [2] of 98.7 µM (≈ 50 µg/mL).
With `O=C(O)c1c(=O)c2cc(F)c(N3CCC4(CC3)OCCO4)cc2n2c1sc1ccccc12` the MIC [1] was 0.86 µM (≈ 0.391 µg/mL), the Activity [4] was “Non-toxic” and the Activity [5] was 0.3 mm. The Activity [6] was “Non-toxic”, the Activity [7] was “Non-toxic” and the IC50 [3] was over 138 µM. For the same molecule, the Activity [8] was “Non-toxic”, the Activity [9] was “Non-toxic” and the Activity [10] was 0.3 mm. It also gave an Activity [11] of 0.3 mm, an Activity [13] of 0.28 mm and an Activity [14] of 0.31 mm. The MIC [2] was 6.89 µM (≈ 3.13 µg/mL).
Work on `O=C(O)c1c(=O)c2cc([N+](=O)[O-])c(N3CCC4(CC3)OCCO4)cc2n2c1sc1ccccc12` yielded an MIC [1] of 1.62 µM (≈ 0.78 µg/mL), an IC50 [3] of 130 µM and an MIC [2] of 104 µM (≈ 50 µg/mL).
With `O=C(O)c1c(=O)c2cc([N+](=O)[O-])c(N3CCSCC3)cc2n2c1sc1ccccc12` the MIC [1] was 7.09 µM (≈ 3.13 µg/mL) and the MIC [2] was 113 µM (≈ 50 µg/mL).
With `CN1CCN(c2cc3c(cc2[N+](=O)[O-])c(=O)c(C(=O)O)c2sc4ccccc4n23)CC1c1ccccc1` (centres undefined) the MIC [1] was 12.2 µM (≈ 6.25 µg/mL) and the MIC [2] was 97.2 µM (≈ 50 µg/mL).
Molecule `O=C(O)c1c(=O)c2cc(F)c(N3CCC(n4c(=O)[nH]c5cc(Cl)ccc54)CC3)cc2n2c1sc1ccccc12` has an MIC [1] of 2.77 µM (≈ 1.56 µg/mL) and an MIC [2] of 44.4 µM (≈ 25 µg/mL).
`COc1cc2c(cc1OC)CN(c1cc3c(cc1F)c(=O)c(C(=O)O)c1sc4ccccc4n13)CC2` gave an MIC [1] of 1.55 µM (≈ 0.782 µg/mL), an IC50 [3] of over 124 µM and an MIC [2] of 6.2 µM (≈ 3.13 µg/mL).
Molecule `COc1c(N2CCNC(C)C2)c(F)cc2c(=O)c(C(=O)O)cn(C3CC3)c12` (centres undefined) [GATIFLOXACIN] has an MIC [1] of 1.04 µM (≈ 0.39 µg/mL), a Log10 cfu [15] of 6.02 and an IC50 [3] of over 155 µM. The Log10 cfu [16] was 6.92 and the MIC [2] was 2.08 µM (≈ 0.781 µg/mL).
